Hits are enriched below; roughly 2.3% of the tested compounds scored in any of these assays.
V1R ag counter: V1a receptor agonism, counter-screen for OXTR agonists; AID 2797; P37288; 0.25% of 320,000 active; activation, % at 3 µM; CHO-V1R cells, Fluo-8 calcium fluorescence, agonist mode; 0% DMSO, 100% 3 nM vasopressin;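 active = activation above the mean activation of all tested compounds plus 3 SD, per screening run, cut at about 20% in these data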;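 note: signal is peak over basal fluorescence ratio across a 100 second FLIPR read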
TAAR1 ag: human TAAR1 agonism. 0.99% of 360,000 active. activation, % at 3 µM. Q96RJ0. CHO RD-HGA16 TAAR1, Fluo-8 calcium fluorescence; vehicle wells 0%, saturating PEA agonist 100%;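 active = activation above the mean activation of all test compounds in the run plus 3 SD, cut at about 38% in these data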
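test system = CHO RD-HGA16 cells carrying human TAAR1 plus Gα16 | schedule = 17-24 h seeding, 75 min 37 °C dye, 30 min RT | compound dosing = 3 µM single concentration | control set = DMSO and PEA EC100 | replicates = n 1 | signal = Fluo-8 fluorescence, 5 s baseline then 140 s kinetic read | measure = percent activation vs PEA EC100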
TAAR1 antag: human TAAR1 antagonism; Q96RJ0; 1.5% of 360,000 active; CHO RD-HGA16 TAAR1, Fluo-8 calcium fluorescence, antagonist; inhibition, % at 3 µM;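 active = inhibition above a per-plate cutoff, the mean inhibition of test compounds on that plate plus 3 SD, cut at about 49% in these data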;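 note: 0% = DMSO plus EC80 beta-PEA response and 100% = DMSO alone without agonist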
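Test system – hTAAR1-expressing CHO RD-HGA16 cells, Gα16-coupled · Also added – β-PEA at EC80 concentration, post-compound challenge · Compound – 3 µM, single point · Incubation – dye loading 75 min at 37 °C, then 30 min room temperature · Measured by – Fluo-8 intracellular calcium dye fluorescence, real-time kinetic reads · Benchmarks – vehicle and agonist controls · Replicates – singlicate, one well per test compound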
OXTR agonist: activates the human oxytocin receptor; 0.32% of 320,000 active; CHO-OTR cells, Fluo-8 calcium fluorescence; normalized: DMSO 0%, oxytocin 100%; P30559; AID 2435; activation, % at 3 µM;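 active = activation above the mean of all tested compounds plus 3 SD, cutoff set per screening run, cut at about 20% in these data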;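 note: peak over basal fluorescence ratio from a 100 s FLIPR kinetic read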
Target sequence (P30559 whole entry, looked up): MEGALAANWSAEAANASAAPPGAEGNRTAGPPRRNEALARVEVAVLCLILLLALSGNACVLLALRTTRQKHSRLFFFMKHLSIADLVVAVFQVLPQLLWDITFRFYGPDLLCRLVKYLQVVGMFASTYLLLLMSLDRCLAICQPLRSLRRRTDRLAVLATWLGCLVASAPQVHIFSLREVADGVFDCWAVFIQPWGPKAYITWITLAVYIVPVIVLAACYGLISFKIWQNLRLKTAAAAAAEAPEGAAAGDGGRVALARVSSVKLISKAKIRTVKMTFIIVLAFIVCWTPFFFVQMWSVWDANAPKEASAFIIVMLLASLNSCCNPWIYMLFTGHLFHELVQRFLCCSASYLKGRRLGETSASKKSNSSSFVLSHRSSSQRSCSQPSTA
OXTR potentiate: potentiators of human oxytocin receptor | P30559 | CHO-OTR cells, Fluo-8 calcium fluorescence, potentiator mode; 0% = oxytocin EC15, 100% = EC100 | activation, % at 3 µM | 0.061% of 320,000 active;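 active = activation above that plate's cutoff, the mean activation of tested compounds plus 3 SD, cut at about 6.6% in these data, passing the limit was not always enough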;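 note: 100% uses oxytocin at 75 nM as the full agonist control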
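Material: CHO-OTR cells, human receptor; compound dosing: single dose, 3.0 µM nominal final compound concentration; schedule: 6 min compound pre-incubation at room temperature, 100 s kinetic read; measured by: kinetic Fluo-8 calcium fluorescence; read-out basis: % activation vs EC15 and EC100 oxytocin; controls: EC15 oxytocin alone as 0%, 75 nM oxytocin as 100%; replicates: singlicate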
TAAR1 nonsel count: nonselective antagonism, TAAR1 counter-screen; 77% of 2,400 active; shares compounds with TAAR1 antag; inhibition, % at 3 µM; counterscreen cell line, calcium fluorescence, antagonist mode; in the data active = inhibition above about 22%;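 note: CHO-Ga16 host cells stimulated with ATP at an EC80 level; 0% = agonist EC80 plus vehicle and 100% = vehicle without agonist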
TAAR1 antag conf: human TAAR1 antagonism, confirmed; shares compounds with TAAR1 antag; TAAR1-expressing cells, fluorescence antagonist read-out; inhibition, % at 3 µM; 40% of 2,400 active; in the data active = inhibition above about 49%;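 note: CHO-Ga16 host cells challenged with agonist PEA near its EC80; 0% = agonist at EC80 plus vehicle and 100% = vehicle with no agonist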
Ga16 nonsel ag: nonselective Ga16 agonism, counter-screen; shares compounds with TAAR1 antag; 18% of 2,400 active; activation, % at 3 µM; Ga16-expressing cells, calcium fluorescence, agonist counterscreen; in the data active = activation above about 12%;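 note: 0% = vehicle wells and 100% = saturating stimulus response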
TAAR1 ag count: TAAR1 agonism, antagonist counter-screen. shares compounds with TAAR1 antag. hTAAR1 cell line, fluorescence activation, agonist mode. activation, % at 3 µM. 2% of 2,400 active. AID 651955; in the data active = activation above about 37%;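 note: CHO cells stably expressing TAAR1 with calcium dye readout; 0% = DMSO vehicle and 100% = full agonist response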
* hit, by the source's call; · = no result given.

SMILES	V1R ag counter	TAAR1 ag	TAAR1 antag	OXTR agonist	OXTR potentiate	TAAR1 nonsel count	TAAR1 antag conf	Ga16 nonsel ag	TAAR1 ag count
O=C(C1=C[C@@H](c2csc3ccccc23)C[C@@H](OCc2ccc(CO)cc2)O1)N1CCOCC1	4	32	57*	6	-16	26*	35	6	6
O=S1(=O)CCOCCN1Cc1ccc(Cl)cc1Cl	1	·	·	0	3	·	·	·	·
CCCc1c(C(=O)N/N=C/c2c[nH]c3ccccc23)nnn1-c1nonc1N	·	29	63*	·	·	32*	47	12*	12
COc1ccc(CNC(=O)CN(Cc2ccccc2)S(=O)(=O)c2ccc(Cl)cc2)cc1	2	16	63*	0	-12	42*	65*	12*	14
CC1(C(=O)Nc2ccc(Cl)cc2)Cc2c(-c3ccc(C(N)=O)cc3)ccnc2O1 (centres undefined)	·	6	-9	·	·	·	·	·	·
N#Cc1cccc(OCCCN2CCC(C(O)(c3ccccc3)c3ccccc3)CC2)c1	·	22	6	·	·	·	·	·	·
C/C=C1\NC(=O)[C@H](C)NC(=O)[C@@H](NC(=O)[C@@H](Cc2ccc(O)cc2)NC(=O)[C@@H](NC(=O)/C(C)=C/C)C(C)C)[C@@H](C)OC(=O)[C@H](CCCCc2ccc(O)cc2)NC(=O)[C@@H](CCC(=O)OC)NC1=O	·	0	11	·	·	·	·	·	·
C=CCN1[C@@H](C)[C@H](c2ccccc2)Oc2cccc(N3CCCC(C)C3)c2S1(=O)=O (some centres undefined)	·	16	-25	·	·	·	·	·	·
O=C(Nc1ccccc1)c1cccc(N2C(=O)C3C4CC(C(Br)C4Br)C3C2=O)c1 (centres undefined)	7	24	72*	7	-10	38*	64*	19*	22
CC(=O)c1cccc(-c2ccnc3c2CC(C(=O)Nc2ccc4c(c2)OCO4)O3)c1 (centres undefined)	·	2	11	·	·	·	·	·	·
COc1ccc(-c2cc(C(=O)Nc3c(C)n(C)n(-c4ccccc4)c3=O)c3ccccc3n2)c(OC)c1	-1	8	53*	-2	-4	26*	37	7	11
Fc1cccc(CCN2CCNC[C@@H]2c2ccccc2)c1	3	25	9	2	0	·	·	·	·
O=C(NCCc1c[nH]c2ccccc12)/C(=C\c1cccnc1)NC(=O)c1ccccc1Br	2	16	63*	0	-6	31*	53*	8	7
CCOc1ccc(-c2cc(C(=O)N3CCN(c4ccccn4)CC3)c3ccccc3n2)cc1	0	11	31	-1	-1	·	·	·	·
COc1ccc(-c2cc(-c3nnc(COC(=O)C4CC4C)o3)c3ccccc3n2)cc1OC (centres undefined)	0	11	65*	0	-7	21	41	5	1
COc1ccc(CCn2c(-c3ccccc3)nc3c(c(=O)c4ccccc4n3C)c2=O)cc1	0	-1	-20	0	2	·	·	·	·
CC(=O)N(Cc1ccccc1)c1nc(-c2ccccc2)cs1	1	9	13	-1	-9	·	·	·	·
Oc1ccccc1C1=Nc2nc3ccccc3n2C(c2ccccc2)C1 (centres undefined)	2	13	54*	1	-4	31*	28	4	-3
Cc1cccc(N2CCN(C(=O)C3CCN(S(=O)(=O)c4cccc5cccnc45)CC3)CC2C)c1 (centres undefined)	4	15	75*	1	-8	28*	54*	11	9
Cc1c(Cl)cccc1Nc1nc(N)nc(CN2CCc3ccccc3C2)n1	-1	34	10	-3	-13	·	·	·	·
COc1ccc(C(C(=O)NC2CCCCC2)N(Cc2ccco2)C(=O)c2snc(C(N)=O)c2N)cc1 (centres undefined)	·	15	71*	·	·	31*	53*	9	8
Cc1ccc(S(=O)(=O)N2CCN(S(=O)(=O)N3CCCCCC3)CC2)cc1	1	4	19	0	-10	·	·	·	·
CCN1C(=O)N/C(=C/c2ccc(C)o2)C1=O	0	5	13	0	-15	·	·	·	·
COc1ccc(-n2cc(-c3ccccc3)c3c(NN4CCOCC4)ncnc32)cc1	3	15	56*	3	-8	25*	40	11	14
CCCCCCCCN1C(=O)[C@H](CC(=O)NCCCOC)C[C@@]2(C(=O)OC)CCCCC=C12	·	1	6	·	·	·	·	·	·
SMILES	V1R ag counter	TAAR1 ag	TAAR1 antag	OXTR agonist	OXTR potentiate	TAAR1 nonsel count	TAAR1 antag conf	Ga16 nonsel ag	TAAR1 ag count
COc1ccc2cc(Br)ccc2c1CC(=O)NCCCN1CCOCC1	0	-1	8	-1	-8	·	·	·	·
Cc1ccc(C)c(CN2CCCN(C(=O)Cn3ncc4c3-c3ccccc3OC4)C2)c1	1	6	59*	-1	0	23*	46	12*	12
O=C(NCC1CCCO1)c1cc2c([nH]c3ccccc32)c(-c2cccc(Br)c2)n1 (centres undefined)	0	2	75*	0	-8	34*	58*	5	7
COc1ccccc1NC(=O)C(Sc1ccccc1)c1ccccc1 (centres undefined)	3	-1	7	-1	-2	·	·	·	·
Cc1sc2ncnc(N3CCC(C(=O)N(C)CC(=O)Nc4ccccc4Cl)CC3)c2c1C	2	11	64*	2	-15	25*	41	9	5
CCOC(=O)c1c(C)[nH]c(C(=O)COC(=O)C2CC2)c1C	·	2	-1	·	·	·	·	·	·
COCCCNC(=O)/C(C#N)=C/c1c(N2CCN(c3ccccc3)CC2)nc2c(C)cccn2c1=O	3	11	50*	-1	-15	19	36	6	6
CC(C)(C)NC(=O)c1cccc(NC(=O)c2ccc3c(c2)C(=O)N(C(C)(C)C)C3=O)c1	8	21	85*	2	-14	38*	65*	13*	11
Cc1ccccc1CN1CCN(C(=O)c2cc(-c3ccncc3)nc3ccccc23)CC1	2	12	71*	3	-8	35*	46	9	9
CCOC(=O)C1CCN(C(=O)CNC(=O)c2nn(-c3ccc(OC)c(Cl)c3)c(=O)c3ccccc23)CC1	-2	13	61*	-2	-7	28*	42	7	6
COc1ccc(C(=O)Cn2c(NCCCO)nc3ccccc32)cc1	·	5	-8	·	·	·	·	·	·
CCN(CC)S(=O)(=O)c1ccc(N2CCOCC2)c(NC(=O)c2ccc3ccccc3c2)c1	0	-1	-11	-1	-3	·	·	·	·
CCOC(=O)N1CCN(C(=O)C[C@@H]2C[C@@]3(C(=O)OCC)CCC=C3N(Cc3cccc4ccccc34)C2=O)CC1	·	3	-7	·	·	·	·	·	·
